{"source": "ChEMBL document CHEMBL2034960", "about": "“Bryonolic acid transcriptional control of anti-inflammatory and antioxidant genes in macrophages in vitro and in vivo” (J Nat Prod, 2012)", "key": {"[1]": {"test_system": "RAW264.7", "experiment": "Antiinflammatory activity in mouse RAW264.7 cells assessed as inhibition of LPS-induced iNOS protein expression at 100 uM after 24 hrs by immunoblot analysis", "assay_type": "functional, cell-based"}, "[2]": {"test_system": "RAW264.7", "experiment": "Cytotoxicity against mouse RAW264.7 cells at 100 uM after 8 hrs by MTT assay", "assay_type": "cell-based", "details": "raw264.7, 8 h"}, "[3]": {"test_system": "RAW264.7", "experiment": "Antioxidant activity in LPS-stimulated mouse RAW264.7 cells assessed as induction of HO-1 protein expression at 50 uM after 24 hrs by immunoblot analysis", "assay_type": "functional, cell-based"}, "[4]": {"test_system": "Mus musculus", "experiment": "Induction of HO1 […] expression in Nrf2-wild type C57BL/6 mouse liver at 500 mg/kg, ip measured after 8 hrs by immunoblot analysis"}, "[5]": {"target": "T1, Nuclear factor erythroid 2-related factor 2 (Mus musculus) (UniProt Q60795)", "T1 sequence (whole entry)": "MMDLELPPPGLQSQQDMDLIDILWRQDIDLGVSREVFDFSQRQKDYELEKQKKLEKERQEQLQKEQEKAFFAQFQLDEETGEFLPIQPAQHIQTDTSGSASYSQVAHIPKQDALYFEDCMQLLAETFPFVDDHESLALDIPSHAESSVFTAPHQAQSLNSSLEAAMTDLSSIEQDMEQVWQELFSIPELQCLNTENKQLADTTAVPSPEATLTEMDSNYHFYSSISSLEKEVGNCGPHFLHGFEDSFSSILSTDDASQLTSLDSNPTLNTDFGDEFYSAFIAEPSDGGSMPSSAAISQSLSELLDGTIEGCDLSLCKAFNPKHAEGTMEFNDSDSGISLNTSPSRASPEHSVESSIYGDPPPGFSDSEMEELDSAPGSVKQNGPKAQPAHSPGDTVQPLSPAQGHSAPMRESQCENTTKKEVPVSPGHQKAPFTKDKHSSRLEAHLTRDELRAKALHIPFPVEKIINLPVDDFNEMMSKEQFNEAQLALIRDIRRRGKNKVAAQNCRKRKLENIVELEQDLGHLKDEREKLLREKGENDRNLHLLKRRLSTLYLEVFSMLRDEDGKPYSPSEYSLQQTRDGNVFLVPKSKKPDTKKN", "experiment": "Induction of Nrf2-mediated HO1 mRNA expression in mouse RAW264.7 cells at 100 uM after 24 hrs by quantitative RT-PCR analysis relative to control", "assay_type": "cell-based"}, "[6]": {"test_system": "RAW264.7", "experiment": "Antioxidant activity in mouse RAW264.7 cells assessed as induction of HO1 expression at 50 uM after 24 hrs by immunoblot analysis", "assay_type": "functional, cell-based"}, "[7]": {"test_system": "RAW264.7", "experiment": "Induction of Nrf2 mRNA expression in mouse RAW264.7 cells at 100 uM after 20 hrs by quantitative RT-PCR analysis relative to control", "assay_type": "functional"}, "[8]": {"experiment": "Solubility of the compound in DMSO", "assay_type": "physicochemical"}, "[9]": {"test_system": "RAW264.7", "experiment": "Antiinflammatory activity in mouse RAW264.7 cells assessed as inhibition of LPS-induced iNOS protein expression at 50 uM after 24 hrs by immunoblot analysis relative to control", "assay_type": "functional, cell-based"}, "[10]": {"target": "T1, Nuclear factor erythroid 2-related factor 2 (Mus musculus)", "experiment": "Induction of Nrf2-mediated NQO1 mRNA expression in mouse RAW264.7 cells at 100 uM after 20 hrs by quantitative RT-PCR analysis relative to control", "assay_type": "cell-based", "in_short": "(§1)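 RAW 264.7 cells (DMEM, 10% FBS, 37°C, 5% CO2) exposed to 100 μM compound for a series of time points without stated LPS activation. Total RNA isolated, converted to cDNA, and NQO1 quantified by TaqMan real-time RT-PCR using mouse-specific assays. Fold change versus control derived by the ΔΔCt relative quantification method (40 cycles, 95/60 °C).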"}, "[11]": {"target": "T1, Nuclear factor erythroid 2-related factor 2 (Mus musculus)", "experiment": "Induction of Nrf2-mediated HO1 […] expression in C57BL/6 mouse primary peritoneal macrophages at 10 uM after 48 hrs by immunoblot analysis"}, "[12]": {"test_system": "RAW264.7", "experiment": "Antiinflammatory activity in mouse RAW264.7 cells assessed as inhibition of LPS-induced nitric oxide production at 50 to 100 uM after 24 hrs by Griess method", "assay_type": "functional", "set-up": "scale not given: the % may be the effect or the level left"}, "[13]": {"target": "T1, Nuclear factor erythroid 2-related factor 2 (Mus musculus)", "experiment": "Induction of Nrf2-mediated GR mRNA expression in mouse RAW264.7 cells at 100 uM after 24 hrs by quantitative RT-PCR analysis relative to control", "assay_type": "cell-based"}, "[14]": {"target": "T1, Nuclear factor erythroid 2-related factor 2 (Mus musculus)", "experiment": "Induction of Nrf2-mediated NQO1 mRNA expression in mouse RAW264.7 cells at 100 uM after 24 hrs by quantitative RT-PCR analysis relative to control", "assay_type": "cell-based", "in_short": "as §1"}, "[15]": {"test_system": "RAW264.7", "experiment": "Antioxidant activity in LPS-stimulated mouse RAW264.7 cells assessed as induction of HO-1 protein expression at 100 uM after 24 hrs by immunoblot analysis", "assay_type": "functional, cell-based"}, "[16]": {"test_system": "RAW264.7", "experiment": "Antioxidant activity in LPS-stimulated mouse RAW264.7 cells assessed as induction of HO-1 mRNA expression at 50 uM after 24 hrs by RT-PCR analysis", "assay_type": "functional, cell-based"}, "[17]": {"test_system": "RAW264.7", "experiment": "Antioxidant activity in mouse RAW264.7 cells assessed as induction of HO1 expression at 100 uM after 6 hrs by immunoblot analysis", "assay_type": "functional, cell-based"}, "[18]": {"test_system": "RAW264.7", "experiment": "Antioxidant activity in mouse RAW264.7 cells assessed as induction of HO1 expression after 24 hrs by immunoblot analysis"}, "[19]": {"target": "T1, Nuclear factor erythroid 2-related factor 2 (Mus musculus)", "experiment": "Induction of Nrf2-mediated CAT mRNA expression in mouse RAW264.7 cells at 100 uM after 4 to 24 hrs by quantitative RT-PCR analysis relative to control", "assay_type": "cell-based"}, "[20]": {"test_system": "RAW264.7", "experiment": "Antioxidant activity in LPS-stimulated mouse RAW264.7 cells assessed as induction of HO-1 mRNA expression at 100 uM after 20 hrs by RT-PCR analysis relative to control", "assay_type": "functional"}, "[21]": {"test_system": "RAW264.7", "experiment": "Antioxidant activity in LPS-stimulated mouse RAW264.7 cells assessed as induction of HO-1 mRNA expression at 100 uM after 4 hrs by RT-PCR analysis relative to control", "assay_type": "functional"}, "[22]": {"target": "T1, Nuclear factor erythroid 2-related factor 2 (Mus musculus)", "experiment": "Induction of Nrf2-mediated GCLC mRNA expression in mouse RAW264.7 cells at 100 uM after 20 hrs by quantitative RT-PCR analysis relative to control", "assay_type": "cell-based"}, "[23]": {"target": "T1, Nuclear factor erythroid 2-related factor 2 (Mus musculus)", "experiment": "Induction of Nrf2-mediated HO1 […] expression in C57BL/6 mouse primary peritoneal macrophages at 50 uM after 48 hrs by immunoblot analysis"}, "[24]": {"test_system": "RAW264.7", "experiment": "Antiinflammatory activity in mouse RAW264.7 cells assessed as inhibition of LPS-induced nitric oxide production after 24 hrs by Griess method", "assay_type": "functional, cell-based", "details": "RAW264.7, 24 h"}, "[25]": {"test_system": "RAW264.7", "experiment": "Antioxidant activity in LPS-stimulated mouse RAW264.7 cells assessed as induction of HO-1 protein expression after 24 hrs by immunoblot analysis", "assay_type": "functional, cell-based"}, "[26]": {"test_system": "RAW264.7", "experiment": "Antiinflammatory activity in mouse RAW264.7 cells assessed as inhibition of LPS-induced iNOS […] expression at 50 uM after 24 hrs by immunoblot analysis", "assay_type": "functional, cell-based"}, "[27]": {"test_system": "RAW264.7", "experiment": "Antioxidant activity in LPS-stimulated mouse RAW264.7 cells assessed as induction of HO-1 […] expression after 24 hrs by immunoblot analysis", "assay_type": "functional, cell-based"}, "[28]": {"test_system": "RAW264.7", "experiment": "Antioxidant activity in LPS-stimulated mouse RAW264.7 cells assessed as induction of HO-1 mRNA expression at 100 uM after 4 hrs by RT-PCR analysis", "assay_type": "functional, cell-based"}, "[29]": {"test_system": "RAW264.7", "experiment": "Antiinflammatory activity in mouse RAW264.7 cells assessed as inhibition of LPS-induced iNOS protein expression after 24 hrs by immunoblot analysis", "assay_type": "functional, cell-based"}}, "note": "Active and inactive are the calls of the source. No cut-off for these calls is given here."}
{"smiles": "CC1(C)[C@@H](O)CC[C@]2(C)C3=C(CC[C@@H]12)[C@@]1(C)CC[C@@]2(C)CC[C@@](C)(C(=O)O)C[C@H]2[C@]1(C)CC3", "note": "[BRYONOLIC ACID]", "values": [{"measurement": "Activity", "setting": "[1]", "result": "Active"}, {"measurement": "Activity", "setting": "[2]", "result": "Non-toxic"}, {"measurement": "Activity", "setting": "[3]", "result": "Active"}, {"measurement": "Activity", "setting": "[4]", "result": "Active"}, {"measurement": "Activity", "setting": "[5]", "result": "Active"}, {"measurement": "Activity", "setting": "[6]", "result": "Active"}, {"measurement": "fold change (FC)", "setting": "[7]", "result": 1.8}, {"measurement": "solubility", "setting": "[8]", "result": "soluble"}, {"measurement": "Activity", "setting": "[9]", "result": "Active"}, {"measurement": "fold change (FC)", "setting": "[10]", "result": 11.7}, {"measurement": "Activity", "setting": "[11]", "result": "Active"}, {"measurement": "Activity", "setting": "[12]", "result": 72, "unit": "%"}, {"measurement": "Activity", "setting": "[13]", "result": "inactive"}, {"measurement": "Activity", "setting": "[14]", "result": "Active"}, {"measurement": "Activity", "setting": "[15]", "result": "Active"}, {"measurement": "Activity", "setting": "[16]", "result": "Active"}, {"measurement": "Activity", "setting": "[17]", "result": "Active"}, {"measurement": "Activity", "setting": "[18]", "result": "Dose-dependent effect"}, {"measurement": "Activity", "setting": "[19]", "result": "Active"}, {"measurement": "fold change (FC)", "setting": "[20]", "result": 11.3}, {"measurement": "fold change (FC)", "setting": "[21]", "result": 4.1}, {"measurement": "fold change (FC)", "setting": "[22]", "result": 1.8}, {"measurement": "Activity", "setting": "[23]", "result": "Active"}, {"measurement": "IC50", "setting": "[24]", "result": 53.3, "unit": "µM"}, {"measurement": "Activity", "setting": "[25]", "result": "Dose-dependent effect"}, {"measurement": "Activity", "setting": "[26]", "result": "Active"}, {"measurement": "Activity", "setting": "[27]", "result": "Dose-dependent effect"}, {"measurement": "Activity", "setting": "[28]", "result": "Active"}, {"measurement": "Activity", "setting": "[29]", "result": "Dose-dependent effect"}]}
